Legend:
[1] = target: Tyrosine-protein kinase JAK3 (Homo sapiens, UniProt P52333); assay: Inhibition of human JAK3
[2] = target: MAP/microtubule affinity-regulating kinase 3 (Homo sapiens) (UniProt P27448); assay: Inhibition of human MARK3 at 10 uM relative to control
[3] = target: Serine/threonine-protein kinase PAK 4 (Homo sapiens) (UniProt O96013); assay: Inhibition of human PAK4 at 10 uM relative to control
[4] = Clearance in human at 0.9 to 455.8 mg, iv administered for 3 hrs via infusion by LC-MS/MS analysis; assay type: ADME, organism-based; details: in vivo, dose 0.9-455.8 mg
Procedure, shortened: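 Randomized, double-blind, placebo-controlled single ascending-dose study in healthy male volunteers aged 18–36. Each subject received a 3-h i.v. infusion (0.9–455.8 mg). Plasma levels were measured by protein precipitation and LC-MS/MS (LLOQ 0.005 μm), with non-compartmental PK analysis. Half-life was calculated only for the four highest dose groups. The 3-h sample was taken as Css.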

Serine/threonine-protein kinase PAK 4 (Homo sapiens), sequence (O96013 whole entry, looked up, the tested form may be a part): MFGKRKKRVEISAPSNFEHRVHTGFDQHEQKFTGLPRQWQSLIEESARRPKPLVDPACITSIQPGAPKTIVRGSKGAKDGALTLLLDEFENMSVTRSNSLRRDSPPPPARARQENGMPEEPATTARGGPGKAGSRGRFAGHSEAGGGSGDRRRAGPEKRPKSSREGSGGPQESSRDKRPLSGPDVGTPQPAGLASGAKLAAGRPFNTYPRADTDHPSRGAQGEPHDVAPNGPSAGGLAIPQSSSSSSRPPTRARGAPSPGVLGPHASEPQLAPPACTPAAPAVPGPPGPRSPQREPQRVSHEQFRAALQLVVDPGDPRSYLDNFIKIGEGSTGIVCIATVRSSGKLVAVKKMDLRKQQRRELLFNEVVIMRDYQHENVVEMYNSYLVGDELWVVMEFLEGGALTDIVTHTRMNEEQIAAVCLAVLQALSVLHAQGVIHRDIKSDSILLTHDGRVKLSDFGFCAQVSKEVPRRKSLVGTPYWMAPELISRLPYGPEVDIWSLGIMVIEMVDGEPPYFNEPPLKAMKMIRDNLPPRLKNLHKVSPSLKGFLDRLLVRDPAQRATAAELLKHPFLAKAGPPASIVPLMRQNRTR
Tyrosine-protein kinase JAK3, sequence (P52333 whole entry): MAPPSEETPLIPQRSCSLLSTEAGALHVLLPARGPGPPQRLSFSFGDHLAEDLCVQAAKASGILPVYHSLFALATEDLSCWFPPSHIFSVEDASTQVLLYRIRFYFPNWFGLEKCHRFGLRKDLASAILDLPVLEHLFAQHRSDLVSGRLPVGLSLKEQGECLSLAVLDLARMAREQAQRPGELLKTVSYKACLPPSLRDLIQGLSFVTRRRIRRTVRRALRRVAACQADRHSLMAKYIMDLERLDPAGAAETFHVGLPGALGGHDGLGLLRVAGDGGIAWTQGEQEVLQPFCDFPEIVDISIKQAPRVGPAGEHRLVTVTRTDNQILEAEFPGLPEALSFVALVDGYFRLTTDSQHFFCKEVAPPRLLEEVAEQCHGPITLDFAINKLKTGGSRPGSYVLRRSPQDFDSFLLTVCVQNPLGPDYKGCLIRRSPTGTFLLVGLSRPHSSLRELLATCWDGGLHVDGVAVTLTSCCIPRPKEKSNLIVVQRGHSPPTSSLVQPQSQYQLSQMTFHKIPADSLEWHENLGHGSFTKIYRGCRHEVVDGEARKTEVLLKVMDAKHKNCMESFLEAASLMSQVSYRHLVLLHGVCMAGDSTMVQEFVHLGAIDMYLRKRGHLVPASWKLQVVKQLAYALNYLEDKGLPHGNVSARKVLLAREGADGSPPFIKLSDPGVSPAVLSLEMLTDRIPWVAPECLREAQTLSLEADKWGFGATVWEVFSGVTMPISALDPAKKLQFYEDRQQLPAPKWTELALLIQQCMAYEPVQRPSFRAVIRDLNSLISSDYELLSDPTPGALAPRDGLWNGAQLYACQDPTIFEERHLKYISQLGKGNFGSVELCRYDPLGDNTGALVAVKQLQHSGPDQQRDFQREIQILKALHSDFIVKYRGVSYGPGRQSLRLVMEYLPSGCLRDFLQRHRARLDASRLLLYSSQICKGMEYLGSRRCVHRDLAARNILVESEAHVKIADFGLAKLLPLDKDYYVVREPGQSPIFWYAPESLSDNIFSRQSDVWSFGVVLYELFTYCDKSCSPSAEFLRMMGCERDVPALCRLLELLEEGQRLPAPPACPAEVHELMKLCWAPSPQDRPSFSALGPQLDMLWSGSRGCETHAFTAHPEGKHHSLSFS
MAP/microtubule affinity-regulating kinase 3 (Homo sapiens), sequence (P27448 whole entry, looked up): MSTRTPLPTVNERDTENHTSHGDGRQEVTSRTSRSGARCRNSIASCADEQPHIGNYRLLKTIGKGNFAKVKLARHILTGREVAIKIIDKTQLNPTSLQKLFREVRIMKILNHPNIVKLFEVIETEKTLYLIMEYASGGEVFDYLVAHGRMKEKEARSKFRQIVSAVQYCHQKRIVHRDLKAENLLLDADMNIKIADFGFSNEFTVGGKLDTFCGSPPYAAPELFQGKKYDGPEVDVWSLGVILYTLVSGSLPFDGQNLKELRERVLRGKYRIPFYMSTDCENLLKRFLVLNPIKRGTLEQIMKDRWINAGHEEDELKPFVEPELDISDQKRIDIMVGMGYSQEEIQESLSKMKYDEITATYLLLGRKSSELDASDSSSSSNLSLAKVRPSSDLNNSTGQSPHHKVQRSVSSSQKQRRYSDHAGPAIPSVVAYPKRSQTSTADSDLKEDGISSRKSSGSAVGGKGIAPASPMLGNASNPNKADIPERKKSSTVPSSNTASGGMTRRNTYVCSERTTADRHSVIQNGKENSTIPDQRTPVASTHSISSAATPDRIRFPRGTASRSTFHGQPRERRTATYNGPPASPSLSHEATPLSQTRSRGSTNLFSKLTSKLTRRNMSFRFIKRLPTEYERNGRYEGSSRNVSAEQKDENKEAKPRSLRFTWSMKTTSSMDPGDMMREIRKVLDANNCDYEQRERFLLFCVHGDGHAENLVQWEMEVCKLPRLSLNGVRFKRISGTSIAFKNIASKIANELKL

## Cc1cc([C@@H](C)Nc2ccccc2C(=O)O)c2nc(N3CCOCC3)cc(=O)n2c1 [AZD-6482]
[1]
  IC50: > 201 µM
[2]
  inhibition: -7.3%
[3]
  inhibition: -6.4%
[4]
  clearance: 1180 mL/min

Reference: ChEMBL document CHEMBL5678808, “Human target validation of phosphoinositide 3-kinase (PI3K)β: effects on platelets and insulin sensitivity, using AZD6482 a novel PI3Kβ inhibitor” (J Thromb Haemost, 2012)
